As a reminder, the IC50 is the concentration needed to halve the response being measured. As usually defined, the EC50 is the concentration giving half of the maximal effect.

For assay [1], the species on record is Cavia porcellus. Put plainly: Calcium channel antagonist activity in guinea pig ileum longitudinal smooth muscle (GPILSM) at 10e-7 M. It counts as functional, organism-based.
The species entered for assay [2] is Cavia porcellus. Put plainly: Calcium channel agonist activity in guinea pig ileum longitudinal smooth muscle (GPILSM) at 10e-6 M. It is filed as functional, organism-based.
The species named for assay [3] is Cavia porcellus. Put plainly: Calcium channel agonist activity in guinea pig left atrium (GPLA) at 10e-8 M. As to conditions: Cardiac atrium.
The species named for assay [4] is Cavia porcellus. Put plainly: Calcium channel agonist activity in guinea pig left atrium (GPLA) at 10e-9 M. As to conditions: Cardiac atrium.
Assay [5] is filed under the species Cavia porcellus. Put plainly: Calcium channel agonist activity in guinea pig ileum longitudinal smooth muscle (GPILSM) at 10e-7 M. It counts as functional, organism-based.
For assay [6], the species on record is Cavia porcellus. Put plainly: Calcium channel agonist activity in guinea pig left atrium (GPLA) at 10e-7 M. It counts as functional. As to conditions: Cardiac atrium. The method, boiled down:
(§1)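 Isolated guinea pig left atrium: positive inotropic response was taken as the percentage increase in contractile force over the tissue's basal force measured without test compound.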

The species entered for assay [7] is Cavia porcellus. Put plainly: Calcium channel agonist activity in guinea pig ileum longitudinal smooth muscle (GPILSM) at 10e-5 M. It counts as functional, organism-based.
The species entered for assay [8] is Cavia porcellus. Put plainly: Calcium channel agonist activity in guinea pig left atrium (GPLA) at 10e-6 M. It is filed as functional. As to conditions: Cardiac atrium. The method, boiled down: as §1
The species named for assay [9] is Cavia porcellus. Put plainly: Calcium channel agonist activity in guinea pig left atrium (GPLA) at 10e-8 M. It counts as functional. The conditions noted are these: Cardiac atrium. The gist of the method: as §1
The species entered for assay [10] is Cavia porcellus. Put plainly: Calcium channel antagonist activity in guinea pig ileum longitudinal smooth muscle (GPILSM) at 10e-6 M. It counts as functional, organism-based.
For assay [11], the species on record is Cavia porcellus. Put plainly: Calcium channel agonist activity in guinea pig left atrium (GPLA) at 10e-5 M. The conditions noted are these: Cardiac atrium. It is filed as functional. The method, boiled down: as §1

On to `CC1=NC(C)=C([N+](=O)[O-])C(c2ccccn2)/C1=C(\O)OC(C)C` (centres undefined), for which the 50% inhibitory concentration (IC50) in the assay filed under Cavia porcellus [1] amounted to 0.207 µM. Moreover, the 50% effective concentration (EC50) was 5.27 µM in the assay listed under Cavia porcellus [2], 0.0458 µM in the assay filed under Cavia porcellus [3] and 0.00446 µM in the assay listed under Cavia porcellus [4].

Turning to `COC(=O)C1=C(C)NC(C)=C([N+](=O)[O-])C1c1ccccc1C(F)(F)F` (centres undefined), the EC50 came to 0.23 µM in the assay filed under Cavia porcellus [5] and 0.77 µM in the assay listed under Cavia porcellus [6].

As to `CC1=NC(C)=C([N+](=O)[O-])C(c2ccncc2)/C1=C(\O)OC(C)C` (racemic), the EC50 was 35 µM in the assay listed under Cavia porcellus [7] and 8.05 µM in the assay filed under Cavia porcellus [8].

With `CC1=NC(C)=C([N+](=O)[O-])C(c2ccccn2)/C1=C(\O)OC(C)C` (racemic), the EC50 in the assay filed under Cavia porcellus [8] came to 9.67 µM; in the assay filed under Cavia porcellus [9], 0.0458 µM; in the assay filed under Cavia porcellus [2], 5.27 µM. For the same compound, the 50% inhibitory concentration (IC50) in the assay listed under Cavia porcellus [10] stood at 4.87 µM.

As for `CC1=NC(C)=C([N+](=O)[O-])C(c2cccnc2)/C1=C(\O)OC(C)C` (racemic), the half-maximal effective concentration (EC50) in the assay filed under Cavia porcellus [7] came to 48 µM; in the assay listed under Cavia porcellus [11], 28.5 µM.

For the origin of these results see ChEMBL document CHEMBL1128482, “Syntheses, calcium channel agonist-antagonist modulation activities, and voltage-clamp studies of isopropyl 1,4-dihydro-2,6-dimethyl-3-nitro-4-pyridinylpyridine-5-carboxylate racemates and enantiomers” (J Med Chem, 1995).
